GPR7 antag – blocks human GPR7 receptor signaling. inhibition, % at 4.4 µM. GPR7-expressing cells, fluorescence antagonist assay. actives 1.1% (n = 290,000); in the data active = inhibition above about 16%, passing the limit was not always enough;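 also: cells stimulated with the agonist NPW; 0% = agonist with vehicle and 100% = vehicle without agonist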
Target sequence (P48145 whole entry, looked up): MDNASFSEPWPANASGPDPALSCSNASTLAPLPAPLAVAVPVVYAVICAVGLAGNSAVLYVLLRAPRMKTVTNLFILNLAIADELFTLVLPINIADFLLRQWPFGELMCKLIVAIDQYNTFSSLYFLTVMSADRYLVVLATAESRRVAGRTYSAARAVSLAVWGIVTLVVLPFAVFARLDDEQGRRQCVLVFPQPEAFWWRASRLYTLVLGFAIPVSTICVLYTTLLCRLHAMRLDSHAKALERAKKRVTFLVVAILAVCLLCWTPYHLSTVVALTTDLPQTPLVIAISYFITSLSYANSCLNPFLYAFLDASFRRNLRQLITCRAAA
DAGLB inhibitor – blocks human DAGLB lipase activity; actives 0.059% (n = 340,000); Q8NCG7; inhibition, % at 5.17 µM; HEK293T DAGLB membrane lysate, EnzChek fluorogenic substrate; in the data active = inhibition above about 34%;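 also: 0% = enzyme with vehicle and 100% = wells lacking enzyme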
TAAR1 antag – antagonists of human TAAR1; Q96RJ0; CHO RD-HGA16 TAAR1, Fluo-8 calcium fluorescence, antagonist; inhibition, % at 3 µM; actives 1.5% (n = 360,000); AID 624466;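 active = inhibition above a per-plate cutoff, the mean inhibition of test compounds on that plate plus 3 SD, cut at about 49% in these data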;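 also: 0% = DMSO plus EC80 beta-PEA response and 100% = DMSO alone without agonist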
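Test system: RD-HGA16 CHO cells with stable hTAAR1 and Gα16 / Probe or stimulus: EC80 β-phenethylamine stimulus / Times: seeding 17-24 h prior, 75-min 37 °C, 30-min RT dye loading / Detection: Fluo-8 calcium-sensitive fluorescence / Read-out basis: % inhibition scaled between DMSO and EC80 PEA controls / Repeats: singlicate, one well per test compound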
MPTP inh – permeability transition pore inhibition; isolated mouse mitochondria, Ca2+ swelling absorbance, 30 min; inhibition, % at 10 µM; actives 1.4% (n = 360,000); AID 602449;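 active = inhibition of 50% or more, scaled per plate between neutral and stimulator controls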;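 also: 0% = DMSO wells given calcium and 100% = 1 mM EGTA wells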
TAAR1 agonist – agonists of human TAAR1; actives 0.99% (n = 360,000); activation, % at 3 µM; CHO RD-HGA16 TAAR1, Fluo-8 calcium fluorescence; vehicle wells 0%, saturating PEA agonist 100%;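 active = activation above the mean activation of all test compounds in the run plus 3 SD, cut at about 38% in these data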
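Assay system: CHO-derived RD-HGA16 cells with stable Gα16 and human TAAR1; timing: 17-24 h seeding, 75 min 37 °C dye, 30 min RT; read-out: % activation from peak over basal fluorescence ratio, DMSO-to-PEA scaled; measured by: kinetic Fluo-8 calcium fluorescence; benchmarks: low control DMSO, high control PEA (EC100); doses: 3 µM single concentration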
Starred values were filed as active, the others as inactive; . = no result shown. The list is not random: actives were taken first. Their share in the collection is about 4%.

SMILES	GPR7 antag	DAGLB inhibitor	TAAR1 antag	MPTP inh	TAAR1 agonist
NNC(=O)CNC(c1ccccc1)c1cc(Br)ccc1NC(=O)c1ccccc1Br (centres undefined)	-10	1	53*	-2	2
COc1cc(OC)c(N(C)S(=O)(=O)c2cccc(C(=O)Nc3nc(C)cs3)c2)cc1Cl	.	-2	51*	-2	8
CC1C(=O)N(Cc2cn(CCC3OCCCO3)nn2)CCS(=O)(=O)N1Cc1ccc(-c2ccccc2)cc1 (centres undefined)	.	-1	-5	0	4
CCCN1C(=O)c2[nH]nc(-c3ccccc3)c2C1c1ccc(F)cc1 (centres undefined)	.	.	-44	.	1
COC(=O)[C@@H]1[C@@H](C#N)C2(c3ccccc3-c3ccccc32)N(c2ccc(Cl)cc2)N1C#N	-2	7	50*	-4	3
Cc1nc2c(OCc3ccc(F)cc3)cccn2c1N(C)C(=O)CCC1CCCC1	.	.	26	0	4
Cc1cc(C)cc(-n2c(C)cc(C(=O)CSc3nnnn3C)c2C)c1	5	-4	44	0	38*
COc1cc(/C=C/C(=O)/C=C(O)/C=C/c2ccc(O)c(OC)c2)ccc1O	.	-35	65*	5	44*
CCN(CCCNS(=O)(=O)c1ccc2c(c1)oc(=O)n2C)c1cccc(C)c1	17*	3	26	-2	5
C=CC[C@H](CC(=O)N(CCO)Cc1ccccc1)C(=O)N[C@H](COC(=O)[C@@H](CC=C)Cc1ccc(F)cc1)C(C)(C)C	.	-8	51*	0	10
CC(C)CNc1ncnc2c1ncn2[C@H]1CN(CCc2ccccc2)C[C@@H](CO)O1	.	.	-11	3	41*
CCCCCCCCN1C(=O)[C@@H](CC(=O)NCc2cccc(C(F)(F)F)c2)C[C@@]2(C(=O)OC)C1=C[C@H](C(C)(C)C)O[C@@H]2C	.	.	-30	.	0
Cc1ccc(C)c(OCCCN2CCc3ccccc3C2)c1	-7	-8	-13	2	39*
CC(C)(C)OC(=O)NCCCCCNC(=O)c1nc[nH]c1C(=O)NCCCCCNC(=O)OC(C)(C)C	.	-2	69*	2	21
C=CS(=O)(=O)c1ccc(Oc2ccc(S(=O)(=O)C=C)cc2)cc1	35*	4	-2	26	5
CCOC(=O)Cc1ccc(Nc2nc(NCc3ccccc3)nc3ccsc23)cc1	.	.	72*	2	2
Cc1cc(Nc2cccc(C(F)(F)F)c2)cc(=O)n1-c1cccc(C(F)(F)F)c1	.	.	-7	.	0
O=C(N[C@@H](Cc1cccnc1)C(=O)N1CCC[C@H]1C(=O)NCc1ccccc1)c1ccc(Cl)cc1Cl	.	.	-26	.	2
Cc1ccc2nc(-c3ccccc3)c(Cc3cccc(Cl)c3)n2c1	.	.	3	-2	1
CC(=O)Nc1ccc(C(=O)N2CCCC(c3cc(C(=O)Nc4ccccc4Cl)no3)C2)cc1 (centres undefined)	.	.	-5	0	12
COc1ccccc1-c1cccc(-c2nc(C(=O)N3CCCCC3)cc3c2[C@H](CCO)N(S(=O)C(C)(C)C)C3)c1 (some centres undefined)	.	.	58*	0	15
CN(CC1CCN(CCc2cccc(C(F)(F)F)c2)CC1)C(=O)c1ccc(F)cc1	-1	-1	-9	4	-1
O=C1NC[C@@H](CCCCN2CCN(CCc3ccc(O)cc3)C(=O)C2=O)N(CCC2CCCCC2)C1=O	.	.	-6	-2	2
COc1cc(OC)c2c(=O)c3c(C(=O)O)c(O)ccc3oc2c1	.	.	-16	.	0
CCN=C(NCC)SC1CC(=O)N(c2ccccc2)C1=O (centres undefined)	5	-7	51*	-2	26
SMILES	GPR7 antag	DAGLB inhibitor	TAAR1 antag	MPTP inh	TAAR1 agonist
O=C(C(=O)N1CCN(C(=O)OCc2ccccc2)CC1)c1cccnc1	.	.	23	-2	0
COCCn1nnnc1C(c1ccc(OC)cc1OC)N1CCN(c2ccccc2F)CC1 (centres undefined)	21*	1	-2	0	9
Cc1ccc(NC(=O)NCC2CCN(Cc3cccc(Cl)c3)CC2)cc1Cl	12	-2	20	10	42*
O=C(Nc1ccc(N2CCN(C(=O)c3cccs3)CC2)c(Cl)c1)c1ccco1	2	2	4	-2	13
CCCCCc1cc(=O)oc2c(C(CCN3CCCC(C)C3)c3ccc(OC)cc3)c(OC)cc(OC)c12 (centres undefined)	.	0	6	3	40*
C[C@@H]1CCCCO[C@H](CN(C)C(=O)Nc2ccc3c(c2)OCO3)[C@H](C)CN([C@@H](C)CO)C(=O)c2cc(NS(=O)(=O)c3ccc(Cl)cc3)ccc2O1	.	0	-26	0	0
CCOC(=O)C1CCCN(C(=O)c2oc3ccccc3c2C)CC1 (centres undefined)	.	.	13	1	4
COc1ccc(NC(=O)c2cc(-c3ccc(C)o3)nc3ccccc23)cc1OC	0	0	38	-2	13
Oc1ccc(C2C[C@H]3CC[C@@H]2C3)cc1O (some centres undefined)	2	1	-18	0	17
O=C(NCc1cccnc1)/C(=C\c1ccc(-c2cccc(Cl)c2)o1)S(=O)(=O)c1ccccc1	20*	5	25	15	14
c1nc2sc3c(c2c2nnnn12)CCC3	-5	0	-4	1	0
NC(=S)NN=C1C=CCCC1	.	1	-5	0	0
CCC(C(=O)OCC(=O)C1(O)CCC2C3CCC4=CC(=O)CCC4(C)C3C(O)CC21C)C(C)C (centres undefined)	.	-5	62*	0	14
Nc1ccccc1N=c1ssnc1Cl	6	-1	-26	0	2
CCc1ccc(C2CC3C(CN2S(=O)(=O)c2ccc(C)cc2)[C@@H](O)C[C@@H](c2ccc(CC)cc2)N3S(=O)(=O)c2ccc(C)cc2)cc1 (some centres undefined)	.	.	-11	0	1
COc1ccccc1/C=C1/C(=O)N(c2ccccc2)N=C1C	-10	2	16	2	37*
CCc1cc(Cn2nc(-c3ccccc3)cc2C(=O)NCc2cccs2)on1	.	-12	63*	5	11
COc1cc(OC)nc(Nc2nc(C(N)Cc3ccc(C(F)(F)F)cc3)cs2)n1 (centres undefined)	.	.	34	8	53*
O=C(CNC(=O)c1ccccc1)OCC(=O)c1c[nH]c2ccccc12	.	-3	22	-1	40*
COc1ccc(-c2cc(C(=O)NCCc3ccc(S(N)(=O)=O)cc3)c3ccccc3n2)cc1	-10	0	54*	-1	8
COc1cc(OC)c(OC)cc1/C=C1\CC(C)C/C(=C\c2cc(OC)c(OC)cc2OC)C1=O (centres undefined)	-9	1	51*	0	11
COc1cc(-c2cc(C(=O)NCc3ccc(S(N)(=O)=O)cc3)c3ccccc3n2)cc(OC)c1OC	-3	-1	32	-1	1
CCOCCCNC(=O)c1cc(-c2ccc(Br)s2)nc2ccccc12	-19	-6	2	3	0
CCN(CC)C(=O)CSc1nc2ccc(NC(=O)CSc3nnc(COc4ccccc4C)n3C)cc2s1	-11	-2	56*	-2	17
Cc1ccccc1Cn1cc(NC(=O)c2noc3c2CC(C(C)(C)C)CC3)cn1 (centres undefined)	0	-4	63*	1	39*
S=C(NCCCN1CCOCC1)N1CCN(c2nc(-c3ccc(Cl)cc3)cs2)CC1	5	2	41	2	7

Screens from PubChem.
